Published values from different studies.
Each line is one published result; the experiments were not run side by side.
Target: STE20/SPS1-related proline-alanine-rich protein kinase (STK39, Homo sapiens, UniProt Q9UEW8)

| Structure (SMILES) | effect on | mode | method | concentration | quantity | value |
| --- | --- | --- | --- | --- | --- | --- |
| CC(C)(O)[C@H]1CC[C@H](Nc2ccc3ncc(-c4cccc(C(F)(F)F)c4)n3n2)CC1 | enzyme activity | inhibitor |  | 1 µM | remaining activity | 112% |
| CCC(=O)N[C@@H]1CC[C@H](C(=O)N(C)c2ccc(-c3nc4ccccc4o3)cc2)C1 | cell-free assay |  | competition with immobilised ligand | 1 µM | remaining binding | 73% |
| Cc1ccc(NC(=O)c2ccc(CN3CCN(C)CC3)cc2)cc1Nc1nc(-c2cccnc2)cs1 | cell-free assay |  |  | 0.5 µM | remaining signal | 94% |
| CNC(=O)Nc1ccc2c(c1)[C@@]1(CC2)OC(=O)N(CC(=O)N(Cc2ccc(F)cc2)[C@@H](C)C(F)(F)F)C1=O | cell-free assay |  | competition with immobilised ligand | 1 µM | remaining binding | 100% |
| Cc1ccc(C(=O)Nc2ccc(CN3CCN(C)CC3)c(C(F)(F)F)c2)cc1C#Cc1cnc2cccnn12 | enzyme activity | inhibitor |  | 23.5 nM | remaining activity | 85% |
| CC(C)(C)c1nc(-c2cccc(NS(=O)(=O)c3c(F)cccc3F)c2F)c(-c2ccnc(N)n2)s1 | enzyme activity | inhibitor | radiometric | 1 µM | remaining activity | 81% |
| COc1cc2c(N3CCN(C(=O)Nc4ccc(OC(C)C)cc4)CC3)ncnc2cc1OCCCN1CCCCC1 | cell-free assay |  |  | 0.5 µM | remaining signal | 93.2% |
| Cn1cnc(Br)c1C1=CN(c2ncnc3[nH]cnc23)CCS1 | enzyme activity | inhibitor | radiometric | 50 nM | inhibition | 65.5% |
| O=C(Nc1cnn(-c2csc(C(=O)NC3COC3)c2)c1)Nc1c(F)cccc1Cl | enzyme activity | inhibitor |  | 5 µM | remaining activity | 82.3% |
| Cc1cc(-n2nc(Cc3cc(F)cc(C(F)(F)F)c3)nc2C)ccc1C(N)=O | cell-free assay |  | competition with immobilised ligand | 1 µM | remaining binding | 100% |
| N#CCCc1ccc2c(c1)-c1[nH]c3ccc([N+](=O)[O-])cc3c1CC(=O)N2 | cell-free assay |  |  | 0.5 µM | remaining signal | 96.4% |
| Nc1ncnc2occ(-c3ccc(NC(=O)Nc4cc(C(F)(F)F)ccc4F)cc3)c12 | cell-free assay | inhibitor |  | 20 µM | remaining signal | 19% |
